# According to the RNAGym collection of RNA variant scans (doi:10.1002/anie.201605470):
# B1: Osa-1-4 twister ribozyme (parent)
# chain: CCGCCUAACACUGCCAAUGCCGGUCCCAAGCCCGGAUAAAAGUGGAGGGGGCGG
# Variants of: B1
# Assay: self-cleavage, relative activity (ratio to wild type); higher = more cleavage; co-transcriptional
# Procedure, shortened: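 A DNA template encoding a 54-nucleotide twister ribozyme from Oryza sativa was made so that each of the 48 positions downstream of the cleavage site carried 97 % wild-type base and 1 % of each other base. Transcription in vitro ran for 2 h at 37 °C, during which the ribozyme could cleave itself. Reverse transcription used a template-switching oligonucleotide, and the products were PCR-amplified and deep-sequenced. Each read was scored as cleaved or uncleaved by whether upstream sequence was present, and relative activity is the fraction cleaved normalised to wild type.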
row,Variant,self-cleavage
1,C31U C52U,0.96
2,C31U C52A,0.57
3,C31U G30C,0.03
4,C31U G30U,0.03
5,C31U G30A,0.03
6,C31U U43C,0.08
7,C31U U43A,0.17
8,C31U U43G,0.1
9,C31A G50C,0.04
10,C31A G50A,0.04
11,C31A G50U,0.04
12,C32A G54U,0.18
13,C32A G54C,0.06
14,C32A G54A,0.11
15,C31G U12C,0.06
16,C31G U12A,0.08
17,C31G U12G,0.05
18,G30U G50A,0.03
19,G30U G50U,0.05
20,G30U G50C,0.05
21,C31G G23A,0.06
22,C31G G23U,0.03
23,C31G G23C,0.11
24,C31G U37C,0.09

row,Variant,self-cleavage
1,C31G U37A,0.12
2,C31G U37G,0.14
3,G30U U37C,0.04
4,G30U U37G,0.04
5,G30U U37A,0.02
6,G30U G54C,0.03
7,G30U G54U,0.05
8,G30U G54A,0.03
9,G30U U24G,0.01
10,G30U U24A,0.02
11,G30U U24C,0.02
12,C31A G54A,0.04
13,C31A G54U,0.05
14,C31A G54C,0.04
15,C31A G44A,0.04
16,C31A G44U,0.03
17,C31A G44C,0.03
18,C31A G30U,0.01
19,C31A G30C,0.03
20,C31A G30A,0.02
21,C31A G42U,0.01
22,C31A G42A,0.03
23,C31A G42C,0.02
24,C31A G23C,0.02

row,Variant,self-cleavage
1,C31A G23U,0.02
2,C31A G23A,0.03
3,C31U U24A,0.02
4,C31U U24C,0.05
5,C31U U24G,0.03
6,C31A G49C,0.01
7,C31A G49A,0.02
8,C31A G49U,0.02
9,C32A C33G,0.03
10,C32A C33A,0.07
11,C32A C33U,0.05
12,C31U G50A,0.64
13,C31U G50U,0.6
14,C31U G50C,0.26
15,C31U G49A,0.06
16,C31U G49U,0.06
17,C31U G49C,0.05
18,C32A C9G,0.06
19,C32A C9A,0.05
20,C32A C9U,0.05
21,C31G G48C,0.03
22,C31G G48U,0.02
23,C31G G48A,0.03
24,C31G G19A,0.08

row,Variant,self-cleavage
1,C31G G19U,0.05
2,C31G G19C,0.02
3,C31U G45U,0.04
4,C31U G45C,0.04
5,C31U G45A,0.04
6,C31U G23C,0.04
7,C31U G23U,0.04
8,C31U G23A,0.07
9,C32A G30A,0.02
10,C32A G30U,0.02
11,C32A G30C,0.03
12,C31G G30C,0.03
13,C31G G30U,0.04
14,C31G G30A,0.04
15,C31G G49C,0.03
16,C31G G49A,0.05
17,C31G G49U,0.03
18,C32A G22A,0.08
19,C32A G22C,0.03
20,C32A G22U,0.06
21,G30U U43C,0.04
22,G30U U43G,0.04
23,G30U U43A,0.04
24,C31G G45U,0.03

row,Variant,self-cleavage
1,C31G G45A,0.04
2,C31G G45C,0.03
3,C31G G50A,0.11
4,C31G G50C,0.07
5,C31G G50U,0.06
6,G30U G51A,0.05
7,G30U G51C,0.03
8,G30U G51U,0.03
9,C31G G47C,0.03
10,C31G G47U,0.04
11,C31G G47A,0.04
12,G30U G49C,0.02
13,G30U G49U,0.03
14,C31U U12C,0.11
15,C31U U12A,0.28
16,C31U U12G,0.19
17,C31A G51C,0.02
18,C31A G51A,0.04
19,C31A G51U,0.04
20,C31G G53A,0.08
21,C31G G53C,0.04
22,C31G G53U,0.07
23,C31G G44U,0.05
24,C31G G44A,0.08

row,Variant,self-cleavage
1,C31G G44C,0.07
2,C31A G34U,0.04
3,C31A G34A,0.05
4,C31A G34C,0.04
5,C32A G51U,0.04
6,C32A G51A,0.07
7,C32A G51C,0.03
8,C31A G53C,0.01
9,C31A G53A,0.04
10,C31A G53U,0.03
11,C31U G48A,0.05
12,C31U G48C,0.05
13,C31U G48U,0.04
14,C31A G22C,0.02
15,C31A G22U,0.04
16,C31A G22A,0.04
17,C31G G22U,0.05
18,C31G G22C,0.04
19,C31G G22A,0.11
20,C31U G13C,0.02
21,C31U G13U,0.05
22,C31U G13A,0.89
23,C31A G35U,0.05
24,C31A G35A,0.05

row,Variant,self-cleavage
1,C31A G35C,0.03
2,C31A G47U,0.02
3,C31A G47C,0.02
4,C31A G47A,0.02
5,C31G C9G,0.23
6,C31G C9A,0.03
7,C31G C9U,0.06
8,C32A U18G,0.19
9,C32A U18C,0.07
10,C32A U18A,0.11
11,C31G G54C,0.07
12,C31G G54A,0.1
13,C31G G54U,0.19
14,C32A G48U,0.03
15,C32A G48A,0.03
16,C32A G48C,0.04
17,C32A U24A,0.06
18,C31A U12A,0.04
19,C31A U12C,0.02
20,C31A U12G,0.04
21,G30U U12G,0.03
22,G30U U12C,0.03
23,G30U U12A,0.03
